Measured values reported in ChEMBL document CHEMBL3351317 (J Med Chem, 2014).

Columns and labels:
[1] = Distribution coefficient, log D between 1-octonol and aqueous phosphate buffer at pH 7.4; assay type: physicochemical; details: 1-octanol/aqueous phosphate buffer
Outline: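 logD measured as distribution between 1-octanol and aqueous phosphate buffer, pH 7.4.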

[2] = Plasma clearance in Han Wistar rat at 2 mg/kg, iv or 5 mg/kg, po; assay type: ADME, organism-based
Outline: (§1)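 Male Han Wistar rats. IV dose 2 mg/kg in 5% DMSO:95% hydroxypropyl β-cyclodextrin. Oral dose 5 mg/kg as a 0.1% HMPC/tween suspension. Plasma pharmacokinetic parameters derived.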

[3] = AUC (0 to 24 hrs) in Han Wistar rat at 19 mg/kg, po; assay type: ADME, organism-based; parameters: time < 24 hr, dose 19 mg/kg, route oral; details: plasma
Outline: (§2)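 Male Han Wistar rats, fed, single oral dose of suspension in 0.1% Pluronic F127; plasma AUC0-24hr in μM.h; mean of two animals.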

[4] = Volume of distribution at steady state in Han Wistar rat at 2 mg/kg, iv or 5 mg/kg, po; assay type: ADME, organism-based; details: in vivo, read-out: Vdss; outline: as §1
[5] = species on record: Mus musculus; assay: fCmax in mouse during 12 days study; assay type: ADME, organism-based; details: in vivo, 288 h
[6] = AUC (0 to 24 hrs) in beagle dog at 50 mg/kg, po; assay type: ADME, organism-based, Canis lupus familiaris; parameters: time < 24 hr, dose 50 mg/kg, route oral; details: plasma
Outline: (§3)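 Beagle dogs (one male, one female), fed, single oral dose of suspension in 0.1% Pluronic F127; plasma AUC0-24hr in μM.h; mean of the two animals.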

[7] = AUC (0 to 24 hrs) in Han Wistar rat at 154 mg/kg, po; assay type: ADME, organism-based; parameters: time < 24 hr, dose 154 mg/kg, route oral; details: plasma; outline: as §2
[8] = Half life in Han Wistar rat at 5 mg/kg, po; assay type: ADME, organism-based; parameters: dose 5 mg/kg, route oral; details: in vivo
[9] = Degradation half life in pH 10 buffer assessed as loss of trifluoro-oxadiazole group by measuring piperazine level at 25 degC; assay type: physicochemical
[10] = AUC (0 to 24 hrs) in beagle dog at 98 mg/kg, po; assay type: ADME, organism-based, Canis lupus familiaris; parameters: time < 24 hr, dose 98 mg/kg, route oral; details: plasma; outline: as §3
[11] = AUC (0 to 24 hrs) in C57BL6 mouse at 57 mg/kg, po; assay type: ADME, organism-based; parameters: time < 24 hr, dose 57 mg/kg, route oral; details: plasma
Outline: (§4)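 Male C57BL6 mice, fed, single oral dose of suspension in 0.1% Pluronic F127; plasma sampled, AUC0-24hr in μM.h; mean of two animals.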

[12] = Cmax in Han Wistar rat at 154 mg/kg, po; assay type: ADME, organism-based; parameters: dose 154 mg/kg, route oral; details: in vivo
[13] = Volume of distribution at steady state in C57BL6 mouse at 3 mg/kg, iv or 5 mg/kg, po; assay type: ADME, organism-based; details: in vivo, read-out: Vdss
Outline: (§5)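 Male C57BL6 mice. IV dose 3 mg/kg as a solution in 5% DMSO:95% hydroxypropyl β-cyclodextrin. Oral dose 5 mg/kg as a 0.1% HMPC/tween suspension. Plasma sampled for pharmacokinetic parameters.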

[14] = Half life in Han Wistar rat at 2 mg/kg, iv; assay type: ADME, organism-based; parameters: dose 2 mg/kg, route intravenous; details: in vivo
Outline: (§6)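 Male C57BL6 mice given 3 mg/kg, male Han Wistar rats 2 mg/kg, beagle dogs (male and female) 2 mg/kg, IV as solution in 5% DMSO:95% hydroxypropyl β-cyclodextrin; plasma PK parameters determined.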

[15] = Cmax in Han Wistar rat at […], po; assay type: ADME, organism-based; parameters: dose 7.1 mg/kg, route oral; details: in vivo
[16] = Half life in C57BL6 mouse at 3 mg/kg, iv; assay type: ADME, organism-based; parameters: dose 3 mg/kg, route intravenous; details: in vivo; outline: as §6
[17] = Intrinsic clearance in dog hepatocytes assessed per million cells; assay type: ADME, cell-based, Canis lupus familiaris, Hepatocyte; details: read-out: CLH
[18] = Cmax in C57BL6 mouse at […], po; assay type: ADME, organism-based; parameters: dose 5.7 mg/kg, route oral; details: in vivo
[19] = Intrinsic clearance in mouse hepatocytes assessed per million cells; assay type: ADME, cell-based, Hepatocyte; details: read-out: CLH
[20] = Cmax in beagle dog at 98 mg/kg, po; assay type: ADME, organism-based, Canis lupus familiaris; parameters: dose 98 mg/kg, route oral; details: in vivo
[21] = AUC (0 to 24 hrs) in C57BL6 mouse at 11 mg/kg, po; assay type: ADME, organism-based; parameters: time < 24 hr, dose 11 mg/kg, route oral; details: plasma; outline: as §4
[22] = Cmax in C57BL6 mouse at 31 mg/kg, po; assay type: ADME, organism-based; parameters: dose 31 mg/kg, route oral; details: in vivo
[23] = Cmax in C57BL6 mouse at 57 mg/kg, po; assay type: ADME, organism-based; parameters: dose 57 mg/kg, route oral; details: in vivo
[24] = AUC (0 to 24 hrs) in C57BL6 mouse at 31 mg/kg, po; assay type: ADME, organism-based; parameters: time < 24 hr, dose 31 mg/kg, route oral; details: plasma; outline: as §4
[25] = Half life in beagle dog at 3.4 mg/kg, po; assay type: ADME, organism-based, Canis lupus familiaris; parameters: dose 3.4 mg/kg, route oral; details: in vivo
[26] = AUC (0 to 24 hrs) in Han Wistar rat at 100 mg/kg, po; assay type: ADME, organism-based; parameters: time < 24 hr, dose 100 mg/kg, route oral; details: plasma; outline: as §2
[27] = Half life in C57BL6 mouse at 5 mg/kg, po; assay type: ADME, organism-based; parameters: dose 5 mg/kg, route oral; details: in vivo
[28] = AUC (0 to 24 hrs) in Han Wistar rat at 12 mg/kg, po; assay type: ADME, organism-based; parameters: time < 24 hr, dose 12 mg/kg, route oral; details: plasma; outline: as §2
[29] = Plasma clearance in C57BL6 mouse at 3 mg/kg, iv or 5 mg/kg, po; assay type: ADME, organism-based; outline: as §5
[30] = Plasma clearance in beagle dog at 2 mg/kg, iv or 3.4 mg/kg, po; assay type: ADME, organism-based, Canis lupus familiaris
Outline: (§7)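 Beagle dogs, male and female. IV dose 2 mg/kg in 5% DMSO:95% hydroxypropyl β-cyclodextrin. Oral dose 3.4 mg/kg as a 0.1% Pluronic F127 suspension. Plasma pharmacokinetic parameters derived.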

[31] = Intrinsic clearance in human hepatocytes assessed per million cells; assay type: ADME, cell-based, Hepatocyte; details: read-out: CLH
[32] = Cmax in C57BL6 mouse at 11 mg/kg, po; assay type: ADME, organism-based; parameters: dose 11 mg/kg, route oral; details: in vivo
[33] = Cmax in Han Wistar rat at 4.5 mg/kg, po; assay type: ADME, organism-based; parameters: dose 4.5 mg/kg, route oral; details: in vivo
[34] = AUC (0 to 24 hrs) in C57BL6 mouse at […], po; assay type: ADME, organism-based; parameters: time < 24 hr, dose 5.7 mg/kg, route oral; details: plasma
[35] = AUC (0 to 24 hrs) in beagle dog at 5 mg/kg, po; assay type: ADME, organism-based, Canis lupus familiaris; parameters: time < 24 hr, dose 5 mg/kg, route oral; details: plasma; outline: as §3
[36] = AUC (0 to 24 hrs) in Han Wistar rat at […], po; assay type: ADME, organism-based; parameters: time < 24 hr, dose 7.1 mg/kg, route oral; details: plasma
[37] = Stability in pH 1 to 8 buffer; assay type: physicochemical
[38] = Cmax in Han Wistar rat at 19 mg/kg, po; assay type: ADME, organism-based; parameters: dose 19 mg/kg, route oral; details: in vivo
[39] = Volume of distribution at steady state in beagle dog at 2 mg/kg, iv or 3.4 mg/kg, po; assay type: ADME, organism-based, Canis lupus familiaris; details: in vivo, read-out: Vdss; outline: as §7
[40] = Oral bioavailability in C57BL6 mouse at 5 mg/kg; assay type: ADME, organism-based; details: in vivo; outline: as §5
[41] = Permeability from apical to basolateral side in human Caco2 cells at 10 uM; assay type: ADME, cell-based; details: Caco-2
Outline: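 In vitro Caco-2 monolayer, compound at 10 µM. Apparent permeability (Papp) measured apical to basolateral; efflux ratio also determined.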

[42] = Cmax in Han Wistar rat at 100 mg/kg, po; assay type: ADME, organism-based; parameters: dose 100 mg/kg, route oral; details: in vivo
[43] = Stability in pH 10 buffer assessed as loss of trifluoro-oxadiazole group; assay type: physicochemical
[44] = Oral bioavailability in beagle dog at 3.4 mg/kg; assay type: ADME, organism-based, Canis lupus familiaris; details: in vivo; outline: as §7
[45] = Oral bioavailability in Han Wistar rat at 5 mg/kg; assay type: ADME, organism-based; details: in vivo; outline: as §1
[46] = Cmax in beagle dog at 5 mg/kg, po; assay type: ADME, organism-based, Canis lupus familiaris; parameters: dose 5 mg/kg, route oral; details: in vivo
[47] = Cmax in Han Wistar rat at 12 mg/kg, po; assay type: ADME, organism-based; parameters: dose 12 mg/kg, route oral; details: in vivo
[48] = Half life in beagle dog at 2 mg/kg, iv; assay type: ADME, organism-based, Canis lupus familiaris; parameters: dose 2 mg/kg, route intravenous; details: in vivo; outline: as §6
[49] = Cmax in beagle dog at 50 mg/kg, po; assay type: ADME, organism-based, Canis lupus familiaris; parameters: dose 50 mg/kg, route oral; details: in vivo
[50] = AUC (0 to 24 hrs) in Han Wistar rat at 4.5 mg/kg, po; assay type: ADME, organism-based; parameters: time < 24 hr, dose 4.5 mg/kg, route oral; details: plasma; outline: as §2

A logD [1] of 2.1 was found for `C[C@@H]1CN(c2nnc(C(F)(F)F)o2)CCN1c1ncc(OCc2ccc(CS(C)(=N)=O)cc2F)cn1` (some centres undefined) in this work.
A logD [1] of 3.7 was found for `C[C@@H]1CN(c2nc(C(F)(F)F)no2)CCN1c1ncc(OCc2ccc(S(C)(=O)=O)cc2F)cn1` in this work.
A clearance [2] of 11 mL/min/kg, an AUC(0-t) at 24 h [3] of 106 µM·h and a Vd [4] of 5.2 L/kg were found for `C[C@@H]1CN(c2nc(C(F)(F)F)no2)CCN1c1ncc(OCc2ccc(CS(C)(=O)=O)cc2F)cn1` in this work. The fCmax [5] was 0.7 µM, the AUC(0-t) at 24 h [6] was 42 µM·h and the AUC(0-t) at 24 h [7] was 247 µM·h. The half-life [8] was 6.7 h, the t1/2 [9] was 60 h and the AUC(0-t) at 24 h [10] was 78 µM·h. The AUC(0-t) at 24 h [11] was 456 µM·h, the Cmax [12] was 13.7 µM and the Vd [13] was 5.1 L/kg. For the same compound, the half-life [14] was 6.1 h, the Cmax [15] was 1.1 µM and the half-life [16] was 6.3 h. The hepatocyte CLint [17] was < 2 µL/min/1e6 cells, the Cmax [18] was 2.5 µM and the hepatocyte CLint [19] was 7 µL/min/1e6 cells. For the same compound, the Cmax [20] was 5.3 µM, the AUC(0-t) at 24 h [21] was 35 µM·h and the Cmax [22] was 11.8 µM. For the same compound, the Cmax [23] was 29 µM, the AUC(0-t) at 24 h [24] was 151 µM·h and the half-life [25] was 30 h. The AUC(0-t) at 24 h [26] was 123 µM·h, the half-life [27] was 6.9 h and the AUC(0-t) at 24 h [28] was 33 µM·h. The clearance [29] was 9.8 mL/min/kg, the logD [1] was 3.6 and the clearance [30] was 1.6 mL/min/kg. The hepatocyte CLint [31] was < 2 µL/min/1e6 cells, the Cmax [32] was 3.3 µM and the Cmax [33] was 0.8 µM. It also gave an AUC(0-t) at 24 h [34] of 26 µM·h, an AUC(0-t) at 24 h [35] of 20 µM·h and an AUC(0-t) at 24 h [36] of 11 µM·h. The Stability [37] was “Stable”, the Cmax [38] was 7.5 µM and the Vd [39] was 3.3 L/kg. The bioavailability [40] was 76%, the Papp A→B at 10 µM [41] was 10 ×10⁻⁶ cm/s and the Cmax [42] was 8 µM. For the same compound, the Stability [43] was “Unstable”, the bioavailability [44] was 98% and the bioavailability [45] was 85%. It also gave a Cmax [46] of 1.5 µM, a Cmax [47] of 3.4 µM and a half-life [48] of 26 h. The Cmax [49] was 3.2 µM and the AUC(0-t) at 24 h [50] was 10 µM·h.
A logD [1] of 3.4 was found for `C[C@@H]1CN(c2nc(C(F)(F)F)no2)CCN1c1ncc(OCc2ccc(C[S+](C)[O-])cc2F)cn1` (some centres undefined) in this work.
A logD [1] of 2.8 was found for `C[C@@H]1CN(c2nc(C(F)(F)F)no2)CCN1c1ncc(OCc2ccc(CS(C)(=N)=O)cc2F)cn1` (some centres undefined) in this work.
